Fewer inactive variants are shown than the library holds.
B1: tRNA (parent)
chain: GUUCCGUUGGCGUAAUGGUAACGCGUCUCCCUCCUAAGGAGAAGACUGCGGGUUCGAGUCCCGUACGGAACG

Variants of: B1
Assay: yeast fitness relative to wild type (ratio to wild type); higher = fitter; tRNA-Arg(CCU), competitive growth, 37 C, YPD
Method in brief: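 Start and end populations of a pooled competition were compared by 100-nucleotide paired-end sequencing of gene amplicons. The Saccharomyces cerevisiae strains carried tRNA-Arg(CCU) gene variants at the native genomic locus, synthesised with a 3% per-site mutation rate at 69 sites, and competed in YPD at 37°C for 24 hours in six parallel replicates. Darwinian fitness relative to wild type was based on the change in genotype frequencies. Genotypes required ≥ 100 starting reads, and estimates < 0.5 were set to 0.5.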

GUACCGUUGGCGUACUGGUAACGCGUCUCCCUCCAAAGGAGAAGACUGCGGCUUAGAGUCCCGUACGGAACG [U3A A15C U35A G52C C55A] and GUACCGUUGGCGUAGUGGUAACGAGUCUCCCUCCUAAGGAGAAGACUGCGGGUUCGAGUCCCGUACGGAACG [U3A A15G C24A] cannot be ordered by yeast fitness: at most 0.5 for the first, at most 0.5 for the second.

Compared with GUACCGUUGGCGUAGUGGUAACGCGUCUCCCUCCUAAGGAGAAGACUCCGGGUUCGAGUCCCGUACGGAACG [U3A A15G G48C], GUACCGUUGGCGUAGUGGAAACGCGUCUCCCCCCUAAGGAAAAGACUGCAGGUUCGAGUCCCGUACGGAACG [U3A A15G U19A U32C G41A G50A] is lower in yeast fitness: 0.595 for the first, at most 0.5 for the second.

Going from GUACCGUUGGCGUAGUGGUAACGCGUCCCCCUCCUAAGGAGAAGACUGCGGGUUCGAGUACCGUACGGAACG [U3A A15G U28C C60A] to GUACCGUUGGCGUAUUGGUAACCCGUUUCCCUCCUAAGGAGAAGACUGCGGAUUCGAGUCCCGUAUGGAACG [U3A A15U G23C C27U G52A C66U], the yeast fitness falls from 0.522 to at most 0.5.

Compared with GUACCGUUGGCGUAUUGGUAACGCGUCUCCCUCCUAAGGAGAAGACUACGGGUUCGGGUCACGUACGGAACG [U3A A15U G48A A57G C61A], GUACCGUUGGCGUAAUGGUCGCGCGUCUCCCUCCUAAGGAGAAGACUGCGGGUUCGAGUCCCGUACGGAACG [U3A A20C A21G] is higher in yeast fitness: at most 0.5 for the first, 0.679 for the second.

Going from GUACCGUUGGCGUAAUGGUGAUGCGUCUCCCUCCUAAGGAGAAGACUGCGGGUUCGAGUCCCGUACGGAACG [U3A A20G C22U] to GUACCGUUGGCGUAAUGGUGACGCGUCUCCCUCCUAAGGAGAAGACUGCGGGUUGGAGUCUCGUACGGAACG [U3A A20G C55G C61U], the yeast fitness falls from 0.584 to at most 0.5.

GUACCGUUGGCGUAAUGGUUACGCGUCUCCCUCCUAAGGAGCAGACUGCGGGUUGGAGUCCCGUACGGAACG [U3A A20U A42C C55G] and GUACCGUUGGCGUAAUGGUUACGCGUCUCCCUCCUAAGGAGAAGUCUGCGGGUUCGACUCCCGUACCGAACG [U3A A20U A45U G58C G67C] cannot be ordered by yeast fitness: at most 0.5 for the first, at most 0.5 for the second.

First: GUACCGUUGGCGUAAUGGUUACGCGUCUGCCUCCUAAGGUGAAGACUGCCGGUUCGAGUCCCGUACGGAACG [U3A A20U C29G A40U G50C]
Second: GUACCGUUGGCGUAAUGGUUACGCGUCUCCGUCCUAAGGAGAAGACUGCGGGUUCGAGUCCCGUACGGAACG [U3A A20U C31G]
The yeast fitness of the first is lower: at most 0.5 for the first, 0.535 for the second.

First: GUACCGUUGGCGUAAUGGUACCGGGUCUCCCUCCUAAGGAGAAGACUGCGGGUUCAAGUCCCGUACGGAACG [U3A A21C C24G G56A]
Second: GUACCGUUGGCGUAAUGGUACCGCGUCUCCCUUCAAAGGAGAAGACUGCGCGUUCGAGUCCCGUACGCAUCG [U3A A21C C33U U35A G51C G68C A70U]
The yeast fitness of the first is lower: at most 0.5 for the first, 0.564 for the second.

Going from GUACCGUUGGCGUAAUGGUACCGCUUCUCCCUCCUAAGGAGACGACUGCGGGUUCGAGUCAUGUACGGAACG [U3A A21C G25U A43C C61A C62U] to GUACCGUUGGCGUAAUGGUACCGCUUCUCCCUCCUAAGGAGACGACUGCGGGUUCGAGUCGUGUACGGAACG [U3A A21C G25U A43C C61G C62U], the yeast fitness falls from 0.592 to at most 0.5.

First: GUACCGUUGGCGUAAUGGUAGCGCGUCUCCCUCCUAAGGAGAAGUCUGCGGGUUCGAGUCCCGUACCGAACG [U3A A21G A45U G67C]
Second: GUACCGUUGGCGUAAUGGUAGCGCGUCUCCCUCCUAAGGAGAAGACUGCGGGUUCGAGUCCCGUCCGGAACG [U3A A21G A65C]
The yeast fitness of the first is lower: at most 0.5 for the first, 0.64 for the second.

GUACCGUUGGCGUAAUGGUAGCGCGUCUCCCUCGUAAGGGGAAGACUGCGGGUUCGAGUGCGGUACGGAACG [U3A A21G C34G A40G C60G C62G] and GUACCGUUGGCGUAAUGGUAGCGCGUCUCCCUCCAAAGGUGAAGACUGCGGGUCCGAGUCCCGUACGGAACG [U3A A21G U35A A40U U54C] cannot be ordered by yeast fitness: at most 0.5 for the first, at most 0.5 for the second.

GUACCGUUGGCGUAAUGGUAUCGCGUCUCCCUCCUAAGGAGAAGACUGCGGGUUCGAGUGCCGUAUGGAACG [U3A A21U C60G C66U] and GUACCGUUGGCGUAAUGGUAUCGCGUCUCCCUCCUAAGGAGAAGACUGCGCGUUCGAGUCCCGUACGGAACG [U3A A21U G51C] cannot be ordered by yeast fitness: at most 0.5 for the first, at most 0.5 for the second.

First: GUACCGUUGGCGUAAUGGUAACGCGUCUCCCUCCUGAGGAGCAGACUGCGGGUUCGAGUCCCGUACGGAACG [U3A A36G A42C]
Second: GUACCGUUGGCGUAAUGGUAACGCGUCUCCCUCCUGAGGAGUAGACUGCGGGUUCGAGUCCCGUACGGAACG [U3A A36G A42U]
The yeast fitness of the first is higher: 0.647 for the first, 0.619 for the second.

First: GUACCGUUGGCGUAAUGGUAACGCGUCUCCCUCCUGAGGAGAAGACUGCGGGUUCGAGUCCUGUACGGAACG [U3A A36G C62U]
Second: GUACCGUUGGCGUAAUGGUAACGCGUCUCCCUCCUUAGGAGAAGACUGCGGGUUCGAGUCCCGUACGGAACG [U3A A36U]
The yeast fitness of the first is higher: 0.69 for the first, 0.681 for the second.

GUACCGUUGGCGUAAUGGUAACGCGUCUCCCUCCUUAGGAGAAGACUGCGGGUUAGAGUCCUGUACGGAACG [U3A A36U C55A C62U] and GUACCGUUGGCGUAAUGGUAACGCGUCUCCCUCCUACGGAGAAGACUGCGGGUUCGAGUACCGUACGGAGCG [U3A A37C C60A A70G] cannot be ordered by yeast fitness: at most 0.5 for the first, at most 0.5 for the second.

GUACCGUUGGCGUAAUGGUAACGCGUCUCCCUCCUACGGAGAAGACUGCGGGUUCGAGUCACGUACGGAACG [U3A A37C C61A] and GUACCGUUGGCGUAAUGGUAACGCGUCUCCCUCCUACGGAGAACUCUGCGGGUUCGAGUCCCGUACGGAACG [U3A A37C G44C A45U] cannot be ordered by yeast fitness: at most 0.5 for the first, at most 0.5 for the second.

GUACCGUUGGCGUAAUGGUAACGCGUCUCCCUCCUAAGGCGAAGACUGCGGGUUAGAGUCCCGUAAGGAACG [U3A A40C C55A C66A] and GUACCGUUGGCGUAAUGGUAACGCGUCUCCCUCCUAAGGCGAAGACUGCGGGUUCGAGUUCGGUACGGAACG [U3A A40C C60U C62G] cannot be ordered by yeast fitness: at most 0.5 for the first, at most 0.5 for the second.

Compared with GUACCGUUGGCGUAAUGGUAACGCGUCUCCCUCCUAAGGCGAAGACUGCGGGUUCGAGUCCGGUACGCAACG [U3A A40C C62G G68C], GUACCGUUGGCGUAAUGGUAACGCGUCUCCCUCCUAAGGCGAAGACUGCGGGUUCGAGUCCUGUACGGAACG [U3A A40C C62U] is higher in yeast fitness: at most 0.5 for the first, 0.548 for the second.

Going from GUACCGUUGGCGUAAUGGUAACGCGUCUCCCUCCUAAGGCGAAGACAGCGGGUUCGAGUCCCGUACGGAACG [U3A A40C U47A] to GUACCGUUGGCGUAAUGGUAACGCGUCUCCCUCCUAAGGGGAAGACUGCGGGAUCGAGUCCCGUACGGAACG [U3A A40G U53A], the yeast fitness falls from 0.647 to at most 0.5.

From the RNAGym collection of RNA variant scans (doi:10.1126/science.aae0568)
